pIC50, pKi: −log10 of the molar value.
Legend:
[1] = molecular target: Delta-type opioid receptor (Rattus norvegicus, UniProt P33533); test: Displacement of [3H]deltorphin 2 from delta opioid receptor in Sprague-Dawley rat brain P2 synaptosomal membrane
How it was run: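 Equilibrium incubation 2.5 h at 23 °C. Filtration through glass fibre filters pre-soaked in 0.1% polyethylenimine, then three washes in ice-cold buffered 0.1% BSA. Ki by Cheng–Prusoff.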

Mu-type opioid receptor [2] = molecular target: Mu-type opioid receptor (Rattus norvegicus, UniProt P33535); test: Displacement of [3H]DAMGO from mu opioid receptor in Sprague-Dawley rat brain P2 synaptosomal membrane
Sequence of Mu-type opioid receptor (Rattus norvegicus, UniProt P33535) (P33535 whole entry): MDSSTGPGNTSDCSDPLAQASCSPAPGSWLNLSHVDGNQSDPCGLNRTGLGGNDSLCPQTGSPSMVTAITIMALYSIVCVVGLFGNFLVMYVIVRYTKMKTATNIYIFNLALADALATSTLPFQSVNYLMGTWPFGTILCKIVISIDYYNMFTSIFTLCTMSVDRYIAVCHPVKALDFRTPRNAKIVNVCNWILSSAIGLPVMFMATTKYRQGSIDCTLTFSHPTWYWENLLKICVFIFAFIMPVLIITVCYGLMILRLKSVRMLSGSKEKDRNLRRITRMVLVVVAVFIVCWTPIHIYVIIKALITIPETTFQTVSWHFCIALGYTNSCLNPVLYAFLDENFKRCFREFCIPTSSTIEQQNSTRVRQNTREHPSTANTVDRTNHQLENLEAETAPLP

Rattus norvegicus = organism: Rattus norvegicus; test: Ratio of Ki for Sprague-Dawley rat mu opioid receptor to Ki for Sprague-Dawley rat delta opioid receptor
[3] = molecular target: T1, Delta-type opioid receptor (Mus musculus, UniProt P32300); test: Agonist activity at delta opioid receptor in mouse vas deference; format: functional
T1 sequence (P32300 whole entry): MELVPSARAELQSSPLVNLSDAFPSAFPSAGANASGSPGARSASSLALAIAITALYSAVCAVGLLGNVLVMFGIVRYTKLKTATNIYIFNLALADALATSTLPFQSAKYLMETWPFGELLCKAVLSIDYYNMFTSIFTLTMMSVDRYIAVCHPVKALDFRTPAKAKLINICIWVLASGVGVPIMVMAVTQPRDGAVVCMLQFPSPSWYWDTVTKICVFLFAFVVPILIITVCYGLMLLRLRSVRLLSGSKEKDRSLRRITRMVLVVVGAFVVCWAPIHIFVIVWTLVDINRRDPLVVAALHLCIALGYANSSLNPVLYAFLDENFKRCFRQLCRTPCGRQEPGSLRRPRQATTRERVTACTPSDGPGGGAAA
How it was run: (§1)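 Isolated tissue assay in organ baths with balanced salt solution in physiological buffer, pH 7.5. Delta agonism measured on single mouse vas deferens, mu agonism on myenteric plexus longitudinal muscle strips (2–3 cm) from small intestine of male Hartley guinea pigs. Inhibition of electrically evoked contraction; IC50 (nM) from dose-response curves. DPDPE (MVD) and PL017 (GPI) run as internal standards. Mean ± SE of at least four tissue samples.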

Mu-type opioid receptor [4] = molecular target: T2, Mu-type opioid receptor (Cavia porcellus, UniProt P97266); test: Agonist activity at mu opioid receptor in Hartley guinea pig small intestine; format: functional, tissue-based; how it was run: as §1
T2 sequence (P97266 whole entry): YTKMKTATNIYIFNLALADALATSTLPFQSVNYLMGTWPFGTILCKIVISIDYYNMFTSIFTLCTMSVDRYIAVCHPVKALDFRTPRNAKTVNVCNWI

Mu-type opioid receptor [5] = molecular target: T2, Mu-type opioid receptor; test: Antagonist activity at mu opioid receptor in Hartley guinea pig small intestine; format: functional, tissue-based; settings: read-out: pA2 (converted)
How it was run: (§2)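 Organ-bath tissue preparations in physiological buffer, pH 7.5, with electrically evoked contractions. Delta antagonism on mouse vas deferens measured against deltorphin II. Mu antagonism on male Hartley guinea pig ileum myenteric plexus longitudinal muscle measured against endomorphin-2. pA2 derived by the Kosterlitz and Watt method.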

[6] = molecular target: T1, Delta-type opioid receptor; test: Antagonist activity at delta opioid receptor in mouse vas deference; format: functional; settings: read-out: pA2 (converted); how it was run: as §2

Sequence of Delta-type opioid receptor (Rattus norvegicus, UniProt P33533) (P33533 whole entry): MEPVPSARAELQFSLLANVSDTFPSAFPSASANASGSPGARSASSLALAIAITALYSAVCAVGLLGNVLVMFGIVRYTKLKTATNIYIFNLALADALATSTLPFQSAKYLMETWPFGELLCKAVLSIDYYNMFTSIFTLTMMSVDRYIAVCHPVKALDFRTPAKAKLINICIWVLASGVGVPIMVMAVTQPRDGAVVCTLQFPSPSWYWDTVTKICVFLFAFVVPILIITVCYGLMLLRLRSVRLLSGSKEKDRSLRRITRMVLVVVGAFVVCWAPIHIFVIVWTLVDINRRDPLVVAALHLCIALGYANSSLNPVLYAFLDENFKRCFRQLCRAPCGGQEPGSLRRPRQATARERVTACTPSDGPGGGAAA

SMILES | pKi [1] | pKi (Mu-type opioid receptor [2]) | Selectivity ratio (Rattus norvegicus) | pIC50 [3] | pIC50 (Mu-type opioid receptor [4]) | Kb (Mu-type opioid receptor [5]) [nM] | Kb [6] [nM]
CN(C)[C@@H](Cc1ccc(O)cc1)C(=O)N1Cc2ccccc2C[C@H]1C(N)=O | 6.70 | 5.84 | 7 |  |  |  | 
N[C@@H](Cc1ccc(O)cc1)C(=O)N1Cc2ccccc2C[C@H]1C(=O)NCc1nc2ccccc2[nH]1 | 9.04 | 7.17 | 73 | 7.30 | 5.38 |  | 
Cc1cc(O)cc(C)c1C[C@@H](C(=O)N1Cc2ccccc2C[C@H]1C(=O)O)N(C)C | 9.93 |  | 20600 |  |  | 1580 | 
N[C@@H](Cc1c(F)cc(O)cc1F)C(=O)N1Cc2ccccc2C[C@H]1C(=O)NCc1nc2ccccc2[nH]1 | 9.00 | 7.26 | 54 | 7.17 | < 5.00 |  | 
N[C@@H](Cc1ccc(O)cc1)C(=O)N1Cc2ccccc2C[C@H]1C(=O)N[C@@H](CC(=O)O)c1nc2ccccc2[nH]1 | 9.75 | 6.17 | 3860 |  |  |  | 1.41
CN(C)[C@@H](Cc1ccc(O)cc1)C(=O)N1Cc2ccccc2C[C@H]1C(=O)O | 7.46 | 5.91 | 35 |  |  |  | 
Cc1cc(O)cc(C)c1C[C@@H](C(=O)N1Cc2ccccc2C[C@H]1C(N)=O)N(C)C | 9.51 | 6.29 | 1660 |  |  | 501 | 0.126
N[C@@H](Cc1c(F)cc(O)cc1F)C(=O)N1Cc2ccccc2C[C@H]1C(=O)N[C@@H](CC(=O)O)c1nc2ccccc2[nH]1 | 9.79 | 6.65 | 1390 |  |  |  | 1.12
CN(C)[C@@H](Cc1c(F)cc(O)cc1F)C(=O)N1Cc2ccccc2C[C@H]1C(N)=O | 6.75 | 6.22 | 3 |  |  |  | 
CN(C)[C@@H](Cc1c(F)cc(O)cc1F)C(=O)N1Cc2ccccc2C[C@H]1C(=O)O | 7.53 | 6.24 | 20 |  |  |  | 
